Measurements reported in ChEMBL document CHEMBL1130246, “Tyrosine kinase inhibitors. 13. Structure-activity relationships for soluble 7-substituted 4-[(3-bromophenyl)amino]pyrido[4,3-d]pyrimidines designed as inhibitors of the tyrosine kinase activity of the epidermal growth factor receptor” (J Med Chem, 1997).
Converted amounts (≈) assume the structure as drawn. “And” between values parts separate entries of the source, which are not always exact repeats. Identical values can stand only once.

What was measured:
[1] = target: T1, Epidermal growth factor receptor (Homo sapiens, UniProt P00533); assay: Inhibition of phosphorylation of polyglutamic acid/tyrosine random copolymer by epidermal growth factor receptor.
T1 sequence (P00533 whole entry): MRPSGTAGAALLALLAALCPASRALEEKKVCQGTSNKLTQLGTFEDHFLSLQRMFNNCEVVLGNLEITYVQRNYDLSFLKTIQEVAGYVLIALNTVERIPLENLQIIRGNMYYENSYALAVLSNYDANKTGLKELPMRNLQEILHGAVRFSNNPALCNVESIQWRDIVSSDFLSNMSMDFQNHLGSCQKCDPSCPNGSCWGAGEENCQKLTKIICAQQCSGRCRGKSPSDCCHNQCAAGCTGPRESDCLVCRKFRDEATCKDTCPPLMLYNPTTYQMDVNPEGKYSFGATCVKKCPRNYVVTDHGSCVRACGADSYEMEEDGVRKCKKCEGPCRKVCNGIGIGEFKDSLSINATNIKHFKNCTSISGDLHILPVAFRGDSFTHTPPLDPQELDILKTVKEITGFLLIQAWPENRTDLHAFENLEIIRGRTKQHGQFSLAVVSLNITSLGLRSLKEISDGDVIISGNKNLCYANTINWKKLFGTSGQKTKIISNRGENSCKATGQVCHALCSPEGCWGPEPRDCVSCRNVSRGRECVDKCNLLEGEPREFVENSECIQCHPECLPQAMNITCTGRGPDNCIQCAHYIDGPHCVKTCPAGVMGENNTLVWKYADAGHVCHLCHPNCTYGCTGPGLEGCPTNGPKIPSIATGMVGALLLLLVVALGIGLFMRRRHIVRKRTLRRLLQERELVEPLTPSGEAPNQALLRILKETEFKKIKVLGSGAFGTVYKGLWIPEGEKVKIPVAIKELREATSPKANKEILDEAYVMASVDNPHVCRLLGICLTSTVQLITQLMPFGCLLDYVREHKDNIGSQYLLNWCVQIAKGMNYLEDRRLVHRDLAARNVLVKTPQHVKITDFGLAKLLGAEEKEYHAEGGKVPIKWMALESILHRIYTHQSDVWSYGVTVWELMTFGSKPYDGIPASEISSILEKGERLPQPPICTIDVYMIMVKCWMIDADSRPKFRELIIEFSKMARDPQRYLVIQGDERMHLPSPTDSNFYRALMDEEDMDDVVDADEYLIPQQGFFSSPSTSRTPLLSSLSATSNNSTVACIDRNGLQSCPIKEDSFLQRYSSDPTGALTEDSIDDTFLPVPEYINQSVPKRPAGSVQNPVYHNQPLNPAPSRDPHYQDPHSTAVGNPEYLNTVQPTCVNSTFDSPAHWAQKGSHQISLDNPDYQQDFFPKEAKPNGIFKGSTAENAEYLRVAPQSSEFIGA

[2] = target: T1, Epidermal growth factor receptor; assay: Inhibition of epidermal growth factor receptor (EGFR) autophosphorylation in A431 cells
[3] = target: T1, Epidermal growth factor receptor; assay: Inhibition of epidermal growth factor receptor (EGFR) from human A431 carcinoma cells
[4] = Solubility in water was determined; format: physicochemical
Summary of the method: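 Drug weighed to give approximately 50 mM, sonicated 30 min in 0.05 M sodium lactate buffer (neutral compounds, amine hydrochlorides) or water (sodium salts of acids), left 30 min, centrifuged 13 000 rpm 3 min; supernatant concentration measured by HPLC against calibration from MeOH or DMSO stocks, assuming linear response; 20 °C.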

Mus musculus [5] = organism: Mus musculus; assay: Treatment-related weight loss in mice; format: functional
Summary of the method: (§1)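 Mice 18-22 g, randomized, implanted sc with A431 epidermoid or EGFR-transfected NIH 3T3 tumor fragments in right axilla on day 0; tumors maintained by serial passage in NCr nu/nu nude mice. Isethionate salts given ip in water, b.i.d. on indicated schedules (days 7-21, 3-17 or 1-15), dosed by average cage weight; solutions prepared 5 days at a time. Maximum treatment-related body weight loss recorded.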

Mus musculus [6] = organism: Mus musculus; assay: Ratio of median treated tumor mass on the last day of therapy divided by the median control tumor mass x 100%.; format: functional; summary of the method: as §1

Compound	IC50 [1]	further results
OCC(O)CNc1cc2ncnc(Nc3cccc(Br)c3)c2cn1 (stereo unspecified)	0.92 nM	IC50 [2]: 227 nM
Cc1cccc(Nc2ncnc3cc(NCCc4c[nH]cn4)ncc23)c1	–	IC50 [3]: 7.2 nM; solubility [4]: > 39 mM
CN(CCO)c1cc2ncnc(Nc3cccc(Br)c3)c2cn1	2.6 nM	–
[O-][N+]1(CCCNc2cc3ncnc(Nc4cccc(Br)c4)c3cn2)CCOCC1	0.74 nM	IC50 [2]: > 1000 nM
O=C(O)CCNc1cc2ncnc(Nc3cccc(Br)c3)c2cn1	0.61 nM	IC50 [2]: 11400 nM
CN(C)CCCCNc1cc2ncnc(Nc3cccc(Br)c3)c2cn1	7.4 nM	Weight loss (Mus musculus [5]): 1 g
CN(C)CCCNc1cc2ncnc(Nc3cccc(Br)c3)c2cn1	8.8 nM	–
OCC(CO)Nc1cc2ncnc(Nc3cccc(Br)c3)c2cn1	14 nM	–
OCCN(CCO)CCCNc1cc2ncnc(Nc3cccc(Br)c3)c2cn1	1.2 nM	–
CNc1cc2ncnc(Nc3cccc(C)c3)c2cn1	1.4 nM	–
Brc1cccc(Nc2ncnc3cc(NCCCn4ccnc4)ncc23)c1	–	IC50 [3]: 0.51 nM; solubility [4]: > 40 mM
NNc1cc2ncnc(Nc3cccc(Br)c3)c2cn1	7.1 nM	–
CN(C)CCN(C)c1cc2ncnc(Nc3cccc(Br)c3)c2cn1	40 nM	–
Brc1cccc(Nc2ncnc3cc(NCCCCN4CCOCC4)ncc23)c1	5.4 nM	–
OCC(O)C(O)C(O)C(O)CNc1cc2ncnc(Nc3cccc(Br)c3)c2cn1 (stereo unspecified)	4.8 nM	–
O=C(O)CCCNc1cc2ncnc(Nc3cccc(Br)c3)c2cn1	0.28 nM	–
CN(CC(O)CO)c1cc2ncnc(Nc3cccc(Br)c3)c2cn1 (stereo unspecified)	3.2 nM	–

Compound	IC50 [1]	further results
OCCNc1cc2ncnc(Nc3cccc(Br)c3)c2cn1	0.24 nM	–
Brc1cccc(Nc2ncnc3cc(NCCc4c[nH]cn4)ncc23)c1	–	IC50 [3]: 0.91 nM; solubility [4]: 35 mM (≈ 14.4 mg/mL)
Cc1cccc(Nc2ncnc3cc(NCCCCN(C)C)ncc23)c1	5.4 nM	–
O=C(O)CNc1cc2ncnc(Nc3cccc(Br)c3)c2cn1	1.5 nM	–
Brc1cccc(Nc2ncnc3cc(NCCCN4CCOCC4)ncc23)c1	1.9 nM	T/C (Mus musculus [6]): 34%; IC50 [2]: 8.1 nM; Weight loss (Mus musculus [5]): 1.7 g and 0.9 g
Brc1cccc(Nc2ncnc3cc(NCCN4CCOCC4)ncc23)c1	3.2 nM	IC50 [2]: 36 nM
OCCN(CCO)c1cc2ncnc(Nc3cccc(Br)c3)c2cn1	12 nM	–
CN(CC(O)C(O)C(O)C(O)CO)c1cc2ncnc(Nc3cccc(Br)c3)c2cn1 (stereo unspecified)	3.2 nM	–
CN(CC(=O)O)c1cc2ncnc(Nc3cccc(Br)c3)c2cn1	16 nM	–
Cc1cccc(Nc2ncnc3cc(NCCCN4CCN(C)CC4)ncc23)c1	5.6 nM	–
OCCN(CCO)CCNc1cc2ncnc(Nc3cccc(Br)c3)c2cn1	9.2 nM	–
Cc1cccc(Nc2ncnc3cc(NCCCn4ccnc4)ncc23)c1	–	IC50 [3]: 3.5 nM; solubility [4]: > 34 mM
CN(C)CCCCCNc1cc2ncnc(Nc3cccc(Br)c3)c2cn1	8.4 nM	–
CN1CCN(CCCNc2cc3ncnc(Nc4cccc(Br)c4)c3cn2)CC1	4.9 nM	–
CN(C)CCNc1cc2ncnc(Nc3cccc(Br)c3)c2cn1	45 nM	–
O=S(=O)(O)CCNc1cc2ncnc(Nc3cccc(Br)c3)c2cn1	1.4 nM	IC50 [2]: > 1000 nM
